# Measurements taken from article PMC4462344 (Cancer Science, 2014).
# Where “and” joins values, the source holds several entries; their conditions need not be identical. Equal entries are not always repeated. Marks after values point to notes of the source that are not given here.
# Columns and labels:
# Type in all cases: in vivo, Japanese CRPC patients
# [1] = Plasma abiraterone acetate and abiraterone pharmacokinetics
# Method in brief: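 Venous blood was drawn at predose and 0.5–12 h after dosing on cycle 1 days 1, 7 and 15 (monotherapy days 1–7; prednisone 5 mg twice daily from day 8), plus 24-h and trough samples. Samples were taken on NaF, spun at 1300 g and 4°C for 10 min, and stored at −20°C. Assay was validated LC/MS/MS (LLOQ 0.220 ng/mL). Cmax, tmax and AUC24 came from non-compartmental analysis.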
# corticosterone = assay: Pharmacodynamics: serum corticosterone concentration
# Method in brief: (§1)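 Serum corticosterone, 11-deoxycorticosterone, testosterone and DHEA-S were measured at baseline and on days 2 and 8 of cycle 1. Abiraterone acetate was given orally once daily after an overnight fast, with no food for ≥1 h after dosing. It was given alone days 1–7, then with prednisone 5 mg twice daily. Results are summarised as change from baseline.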
# 11-deoxycorticosterone = assay: Pharmacodynamics: serum 11-deoxycorticosterone concentration
# Method in brief: as §1
# testosterone = assay: Pharmacodynamics: serum testosterone concentration
# Method in brief: as §1
# [2] = system: dehydroepiandrosterone sulfate (DHEA-S); assay: Pharmacodynamics: serum DHEA-S concentration
# Method in brief: as §1
# [3] = system: prostate-specific antigen (PSA); assay: Efficacy: PSA response; details: for patients who achieved ≥50% PSA decline from baseline at one or more evaluation time points: entire treatment period; for mean percentage change from baseline in PSA levels: week 12
# Method in brief: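 Oral abiraterone acetate given once daily in 28-day cycles to chemotherapy-naïve patients on continued LHRH agonist or post-orchiectomy: monotherapy days 1–7 of cycle 1, then with prednisone 5 mg twice daily. PSA measured at screening and day 1 of each cycle. Response was a ≥50% fall from baseline confirmed to persist ≥4 weeks, per PCWG2.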
# [4] = system: castration-resistant prostate cancer; assay: Efficacy: objective tumor response by RECIST
# Method in brief: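 Patients with measurable lesions were assessed for objective tumour response by RECIST. Dosing was once-daily oral abiraterone acetate (250, 500 or 1000 mg, the 1000 mg given 1 h premeal or 2 h postmeal) in 28-day cycles, with prednisone 5 mg twice daily added from cycle 1 day 8 onward.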
# [5] = Cycle 1 Day 2, 1000 (+2 h) mg (n = 6)
# [6] = Cycle 1 Day 2, 1000 (−1 h) mg (n = 6)
# [7] = Cycle 1 Day 8, 1000 (+2 h) mg (n = 6)
# [8] = Cycle 1 Day 8, 1000 (−1 h) mg (n = 6)
smiles,measurement,setting,value
CC(=O)O[C@H]1CC[C@@]2(C)C(=CC[C@@H]3[C@@H]2CC[C@]2(C)C(c4cccnc4)=CC[C@@H]32)C1 [Abiraterone acetate],plasma AA concentrations,"[1]; most plasma concentrations, all cohorts, LLOQ 0.220 ng/mL",below the quantification limit
same,"Corticosterone, mean (SD) change from baseline","corticosterone; Cycle 1 Day 2, 250 mg (n = 9)",1097.1 (687.41) ng/dL
same,"Corticosterone, mean (SD) change from baseline","corticosterone; Cycle 1 Day 2, 500 mg (n = 6)",2914.8 (1543.83) ng/dL
same,"Corticosterone, mean (SD) change from baseline",corticosterone; [5],4227.3 (2814.68) ng/dL
same,"Corticosterone, mean (SD) change from baseline",corticosterone; [6],1957.2 (1008.74) ng/dL
same,"Corticosterone, mean (SD) change from baseline","corticosterone; Cycle 1 Day 8, 250 mg (n = 9)",2015.2 (769.39) ng/dL
same,"Corticosterone, mean (SD) change from baseline","corticosterone; Cycle 1 Day 8, 500 mg (n = 6)",4086.5 (2478.82) ng/dL
same,"Corticosterone, mean (SD) change from baseline",corticosterone; [7],6426.2 (2212.64) ng/dL
same,"Corticosterone, mean (SD) change from baseline",corticosterone; [8],5147.8 (1642.75) ng/dL
same,"11-deoxycorticosterone, mean (SD) change from baseline","11-deoxycorticosterone; Cycle 1 Day 2, 250 mg (n = 8)",22.9 (10.13) ^† ng/dL
same,"11-deoxycorticosterone, mean (SD) change from baseline","11-deoxycorticosterone; Cycle 1 Day 2, 500 mg (n = 6)",40.3 (16.79) ng/dL
same,"11-deoxycorticosterone, mean (SD) change from baseline",11-deoxycorticosterone; [5],45.7 (61.09) ng/dL
same,"11-deoxycorticosterone, mean (SD) change from baseline",11-deoxycorticosterone; [6],36.3 (17.22) ng/dL
same,"11-deoxycorticosterone, mean (SD) change from baseline","11-deoxycorticosterone; Cycle 1 Day 8, 250 mg (n = 8)",45.9 (13.35) ^† ng/dL
same,"11-deoxycorticosterone, mean (SD) change from baseline","11-deoxycorticosterone; Cycle 1 Day 8, 500 mg (n = 6)",78.8 (36.41) ng/dL
same,"11-deoxycorticosterone, mean (SD) change from baseline",11-deoxycorticosterone; [7],112.3 (65.15) ng/dL
same,"11-deoxycorticosterone, mean (SD) change from baseline",11-deoxycorticosterone; [8],79.2 (51.53) ng/dL
same,"Testosterone, mean (SD) change from baseline","testosterone; Cycle 1 Day 2, 250 mg (n = 9)",−3.6 (3.64) ng/dL
same,"Testosterone, mean (SD) change from baseline","testosterone; Cycle 1 Day 2, 500 mg (n = 6)",−4.8 (3.06) ng/dL
same,"Testosterone, mean (SD) change from baseline",testosterone; [5],−7.5 (1.87) ng/dL
same,"Testosterone, mean (SD) change from baseline",testosterone; [6],−8.0 (3.22) ng/dL
same,"Testosterone, mean (SD) change from baseline","testosterone; Cycle 1 Day 8, 250 mg (n = 9)",−6.2 (4.06) ng/dL
same,"Testosterone, mean (SD) change from baseline","testosterone; Cycle 1 Day 8, 500 mg (n = 6)",−8.2 (3.82) ng/dL
same,"Testosterone, mean (SD) change from baseline",testosterone; [7],−9.2 (2.32) ng/dL
same,"Testosterone, mean (SD) change from baseline",testosterone; [8],−10.8 (6.21) ng/dL
same,"mean change from baseline in testosterone levels, range over cohorts","testosterone; day 8 in cycle 1, 250-1000 mg",-10.8 to -6.2 ng/dL
same,"DHEA-S, mean (SD) change from baseline","[2]; Cycle 1 Day 2, 250 mg (n = 9)",−19.1 (13.49) ug/dL
same,"DHEA-S, mean (SD) change from baseline","[2]; Cycle 1 Day 2, 500 mg (n = 6)",−28.3 (24.32) ug/dL
same,"DHEA-S, mean (SD) change from baseline",[2]; [5],−53.3 (34.14) ug/dL
same,"DHEA-S, mean (SD) change from baseline",[2]; [6],−59.7 (49.87) ug/dL
same,"DHEA-S, mean (SD) change from baseline","[2]; Cycle 1 Day 8, 250 mg (n = 9)",−35.7 (25.51) ug/dL
same,"DHEA-S, mean (SD) change from baseline","[2]; Cycle 1 Day 8, 500 mg (n = 6)",−38.5 (37.31) ug/dL
same,"DHEA-S, mean (SD) change from baseline",[2]; [7],−76.8 (54.02) ug/dL
same,"DHEA-S, mean (SD) change from baseline",[2]; [8],−95.3 (77.99) ug/dL
same,PSA response rate,[3]; 250 mg cohort,67%
same,PSA response rate,"[3]; 500 mg cohort, listed as AA",50%
same,PSA response rate,"[3]; 1000 (+2 h) mg cohort, listed as AA",83% and 83.3%
same,PSA response rate,"[3]; 1000 (−1 h) mg cohort, listed as AA",67% and 66.7%
same,patients with ≥50% PSA decline confirmed to be maintained for at least 4 weeks,[3]; all cohorts,18/27
same,overall PSA response rate,"[3]; all cohorts (N = 27), ≥50% decline maintained ≥4 weeks",67%
same,patients from each dose-group with ≥50% PSA reduction,[3]; each dose-group,At least 3 patients
same,patients who achieved ≥50% PSA decline from baseline at one or more evaluation time points,[3]; 250 mg,7 patients
same,patients who achieved ≥50% PSA decline from baseline at one or more evaluation time points,[3]; 500 mg,3 patients
same,patients who achieved ≥50% PSA decline from baseline at one or more evaluation time points,[3]; 1000 (+2 h) mg,5 patients
same,patients who achieved ≥50% PSA decline from baseline at one or more evaluation time points,[3]; 1000 (−1 h) mg,5 patients
same,patients who achieved ≥50% PSA decline from baseline at one or more evaluation time points,[3]; all cohorts,20/27
same,mean percentage change from baseline in PSA levels,[3]; 250 mg,−51.2%
same,mean percentage change from baseline in PSA levels,[3]; 500 mg,−29.1%
same,mean percentage change from baseline in PSA levels,[3]; 1000 mg (+2 h),−37.6%
same,mean percentage change from baseline in PSA levels,[3]; 1000 mg (−1 h),−60.4%
same,patients in whom the disease had progressed (RECIST),[4]; 250 mg,1 patients
same,patients with stable disease (RECIST),[4]; 250 mg,1 patients
same,patients with partial response (RECIST),[4]; 500 mg,1 patients
same,patients with stable disease (RECIST),[4]; 500 mg,2 patients
same,patients in whom the disease had progressed (RECIST),[4]; 1000 (+2 h) mg,1 patients
same,patients with partial response (RECIST),[4]; 1000 (−1 h) mg,1 patients
same,patients with stable disease (RECIST),[4]; 1000 (−1 h) mg,2 patients
same,patients in whom the disease had progressed (RECIST),[4]; all cohorts,2 patients
same,patients with partial response (RECIST),[4]; all cohorts,2 patients
same,patients with stable disease (RECIST),[4]; all cohorts,5 patients
C[C@]12CC[C@H](O)CC1=CC[C@@H]1[C@@H]2CC[C@]2(C)C(c3cccnc3)=CC[C@@H]12 [abiraterone],"mean Cmax and AUC24 of abiraterone, 2 h postmeal versus 1 h premeal","[1]; 1000 mg cohort, overall",3.1–6.0 times
same,"abiraterone Cmax and AUC24, 2 h postmeal versus 1 h premeal",[1]; AA 1000 mg multiple doses,approximately threefold to sixfold
same,accumulation index for AUC24 of abiraterone,[1]; irrespective of dose,1.40–1.69
same,accumulation index for Cmax of abiraterone,[1]; irrespective of dose,1.31–1.74
same,time at which steady state of plasma abiraterone was reached,[1]; regardless of dose,≤ 7 days
